Measured values collected from several papers.
Each line is one published result; the experiments were not run side by side.
CYP3A4: Cytochrome P450 3A4 (CYP3A4, Homo sapiens, UniProt P08684)

With `COC(=O)C1CCN(C(=O)c2ccc(NCc3cnc4nc(N)nc(N)c4n3)cc2)CC1` the inhibition was -13.4% (CYP3A4; enzyme activity, inhibitor, luciferase; 10 µM).
The CC50 of `NC(=O)C(NC(=O)C1CC(c2ccccc2)C1)c1ccccc1` (stereo not shown) is reported as > 100 µM (BHK-21; cell growth or viability, MTT).
For `CCC[C@@](N)(CO)CCc1ccc(OCCCCCC(C)C)cc1`, the Cmax was 161 nM (mouse, plasma; oral, 10 mg/kg).
`C[C@]12CC[C@H](n3ccnc3)CC1=CC[C@@H]1[C@@H]2CC[C@]2(C)C(n3cnc4ccccc43)=CC[C@@H]12.Cl.Cl` gave a Cmax of 1510 ng/mL (male CD-1 mouse, plasma; oral, 10 mg/kg).
For `O=C(Nc1ncc([N+](=O)[O-])s1)c1ccccc1O`, the CC50 was > 1000 µM (BHK-21; cell growth or viability, MTT).
For `O=C(O)C(F)(F)C(F)(F)C(F)(F)C(F)(F)C(F)(F)C(F)(F)C(F)(F)F`, the Km was 52.6 µM (Solute carrier organic anion transporter family member 1B1 (SLCO1B1, Homo sapiens, UniProt Q9Y6L6); transporter uptake, substrate; CHO; 1 min, pH 7.4).
With `Cc1ccccc1/C=C1/SC(=O)NC1=O` the CC50 was > 100 µM (BHK-21; cell growth or viability, MTT).
With `S=C(Nc1ccc2c(c1)Cc1ccccc1-2)Nc1ccc2c(c1)Cc1ccccc1-2` the CC50 was 236 µM (BHK-21; cell growth or viability, MTT; 42 h).
The inhibition of `COC(=O)C1CCN(C(=O)c2ccc(N(C)Cc3cnc4nc(N)nc(N)c4n3)cc2)CC1` is reported as -17.4% (CYP3A4; enzyme activity, inhibitor, luciferase; 10 µM).
For `CCCCCCCC(=O)N[C@@H](CCCCN)C(=O)N[C@@H](CCCCN)C(=O)N[C@@H](C)C(=O)N[C@@H](CC(C)C)C(=O)N[C@@H](CCCCN)C(=O)N[C@@H](CC(C)C)C(=O)N[C@@H](C)C(=O)N[C@@H](CCCCN)C(=O)N[C@@H](CCCCN)C(=O)N1CCC[C@H]1C(=O)N[C@@H](CC(C)C)C(=O)N[C@@H](CCCCN)C(=O)N[C@@H](CC(C)C)C(=O)N[C@@H](CC(C)C)C(=O)N[C@@H](CCCCN)C(N)=O`, the Cmax was 6950 ng/mL (female CD-1 mouse, blood; intravenous, 10 mg/kg, single dose).
With `N[C@@H](Cc1ccccc1)C(=O)N1CCC(C(=O)N[C@H](C(=O)O)c2ccccc2)CC1` the CC50 was > 100 µM (BHK-21; cell growth or viability, MTT).
`Cc1cc(C)nc(Nc2ncc(C(=O)NCCc3c(C)[nH]c4ccccc34)cn2)c1` has a Cmax of 1150 ng/mL (C57BL/6 mouse, plasma; intraperitoneal, 22 mg/kg).
`NCCc1ccccn1` gave an IC50 of 5000 µM (CYP3A4; enzyme activity, inhibitor).
